L major viab: Leishmania major promastigote growth inhibition, primary screen | Leishmania major promastigotes, resazurin fluorescence viability | inhibition, % at 10 µM | hit rate 9% among 200,000 | AID 1063, 2008; in the data active = inhibition above about 50%;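 also: promastigotes grown with compound for 44 hours at 28 °C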
b-catenin transl: modulators of beta-catenin nuclear translocation, primary screen, imaging, HeLa cells, immunofluorescence, high-content. nuclear translocation activity, % at 5 µM. hit rate 0.3% among 190,000. AID 1665, 2009;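 active = nuclear translocation activity above 50% at 5 µM, with a well cell count of 50 or more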;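 also: per-cell ratio of nuclear to cytoplasmic median beta-catenin stain intensity; plate controls were DMSO negative control for no effect and GSK-3 inhibitor IX positive control for full effect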
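System: Human HeLa cells, endogenous beta-catenin | Compound dosing: 5 µM primary, 0.02–20 µM confirmation | Timing: 24 h compound exposure at 37°C, 5% CO2 | Measured by: Fluorescence imaging of beta-catenin antibody stain plus DAPI | Read-out basis: % activation of per-cell nuclear versus cytoplasmic median beta-catenin signal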
BaF3 parental: parental Ba/F3 cell viability inhibition, counter-screen for JAK2V617F inhibitor project, murine pro-B, CellTiter-Glo luminescence | CellTiter-Glo ATP luminescence | inhibition, % at 5.6 µM | hit rate 1.1% among 220,000;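 active = inhibition above a per-campaign cutoff, the mean inhibition of all tested compounds plus 3 SD, cut at about 27% in these data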;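 also: 0% = DMSO wells and 100% = JAK Inhibitor I control wells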
Ba/F3 V617F tox: reduced viability of JAK2V617F-dependent Ba/F3 cells, primary screen, JAK2V617F inhibitor project, cell-based, Ba/F3 EpoR-JAK2V617F, luminescence | inhibition, % at 5.6 µM | hit rate 1.1% among 220,000 | ATP luminescence | AID 1446, 2008;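 active = inhibition above the campaign mean plus 3 SD over all tested compounds, cut at about 24% in these data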;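 also: cytokine-independent growth of Ba/F3 cells driven by EpoR plus mutant JAK2; 0% = DMSO-treated cells and 100% = JAK inhibitor I control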
APP 5UTR inh: inhibitors of APP translation via 5'UTR reporter, primary screen, APP 5'UTR luciferase, SH-SY5Y cells. SH-SY5Y APP 5'UTR-luciferase reporter, luminescence. inhibition, % at 2 µM. hit rate 0.82% among 190,000. AID 1285, 2008;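 active = inhibition above a set limit, derived from the sample mean plus 3 SD, cut at about 45% in these data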
MT stabilizer: microtubule stabilizers in HeLa cells, primary screen, imaging, high-content imaging; AID 2205, 2009; hit rate 0.83% among 200,000; HeLa tubulin immunostaining HCS, 24 h; share of cells brighter than vehicle mean+2SD; % tubulin-high responders, % at 10 µM;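 active = plate Z-score above 3 for both tubulin-high and condensed-nucleus cell shares, with cell loss under 80%, at 10 µM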;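 also: anti alpha tubulin signal scored within the nucleus-defined area of each cell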
* = called active by the depositor; nt = no result given. Only some compounds are listed: those with a hit (about 9.6% of all), similar ones and a draw of the others.

SMILES	L major viab	b-catenin transl	BaF3 parental	Ba/F3 V617F tox	APP 5UTR inh	MT stabilizer
COc1ccc2nc3c(cc2c1)c(NC(=O)c1cccs1)nn3CC(C)C	83.7*	nt	8.6	3.6	42.9	13.0
Cc1cccc(NC2=NC3(CCCCC3)N=C(N)N2)c1C	-5.7	-0.3	6.1	-1.7	-7.2	1.3
Cc1ccc(C(=O)Nc2ncc(Cc3ccc(SC(F)F)cc3)s2)cc1	-1.1	135.0*	1.9	3.3	92.6*	7.3
CSc1ncc(CN2CCN(C3CCCC3)C(CCO)C2)cn1 (stereo not drawn)	-6.6	2.2	2.8	1.7	11.1	5.4
COC(=O)CNC(=O)/C=C/c1ccc(OC)cc1	-7.8	nt	2.5	0.2	4.6	2.4
CCNC(=S)Nc1cc(OCC)c(N2CCOCC2)cc1OCC	63.7*	nt	0.7	-3.5	9.6	3.6
Nc1nnn(CC(=O)N/N=C/c2cccc(Cl)c2)n1	nt	0.4	0.9	3.4	nt	nt
Cc1ccc(C)c(NC(=O)C2C(c3ccccc3)C2(Cl)Cl)c1 (stereo not drawn)	41.9	4.0	2.1	2.5	2.2	3.7
O=c1nc(Nc2cccc(Cl)c2)oc2cc(Cl)oc(=O)c12	nt	-3.0	-1.6	-1.0	nt	nt
CCn1c(=O)c([N+](=O)[O-])c(NCCc2ccccc2)c2ccccc21	100.2*	0.7	2.5	-0.1	14.4	2.5
CCCCn1nnc(NC(=O)c2ccc([N+](=O)[O-])cc2Cl)n1	nt	-0.6	1.9	4.1	nt	nt
Cc1ccccc1C(=O)NC(CC(C)C)C(=O)Nc1cccc(S(=O)(=O)N(C)C)c1 (stereo not drawn)	-4.0	-1.8	41.7*	10.5	-2.0	4.8
OCCN1CCN(CCCN2c3ccccc3Sc3ccc(Cl)cc32)CC1	96.2*	nt	6.1	0.6	-12.9	4.0
Cn1nc(C(=O)NC2CCCc3ccccc32)ccc1=O (stereo not drawn)	2.4	-0.5	5.4	2.3	-20.1	2.0
CNC(=S)N(Cc1ccc(OC)cc1)Cc1cc2cccc(C)c2[nH]c1=O	57.0*	1.1	7.5	1.8	-3.2	1.9
CCOC(=O)C1=C(c2ccccc2)NC(=O)NC1c1ccc(OC)cc1 (stereo not drawn)	-6.5	-3.2	7.2	3.3	15.9	2.8
CCCCNC(=O)CS(=O)Cc1nc(-c2cccc(Cl)c2)oc1C (stereo not drawn)	-1.2	nt	1.1	-2.8	nt	2.7
Cc1ccc(NC2=NC3(CCCCC3)N=C(N)N2)c(C)c1	-2.4	nt	7.0	0.4	-13.9	3.9
COc1cnc(-c2ccccn2)nc1Sc1ccccc1Cl	100.7*	nt	0.2	-3.5	nt	1.1
CCOC(=O)C1=C(C)NC2=C(C(=O)CC(c3cccs3)C2)C1c1cccs1 (stereo not drawn)	16.2	-3.1	11.3	9.1	-5.5	18.3*
CC(Nc1c([N+](=O)[O-])c(=O)oc2ccccc12)C(Cl)c1ccccc1 (stereo not drawn)	56.3*	-0.2	0.6	1.8	-2.0	4.6
COc1cc([N+](=O)[O-])cc(/C=N/NC(=O)CSc2ccccn2)c1O	nt	-0.5	-0.2	-2.8	nt	nt
COc1cccc(C2CCCCN2Cc2nc(-c3ccc(C)o3)oc2C)c1 (stereo not drawn)	-5.8	0.5	3.7	2.1	-6.8	2.2
COc1ccc(-n2nnc3c(=O)n(CC(=O)Nc4cc(C)on4)cnc32)cc1OC	-4.8	-1.6	2.7	1.6	5.5	2.0
COc1ccccc1N(C)S(=O)(=O)c1ccc(C(=O)NC2=NCCS2)cc1	95.9*	3.1	-0.1	0.2	1.9	4.9
SMILES	L major viab	b-catenin transl	BaF3 parental	Ba/F3 V617F tox	APP 5UTR inh	MT stabilizer
O=C(N/N=C/c1cc([N+](=O)[O-])ccc1O)c1cc(-c2ccccc2)nc2ccccc12	98.4*	-1.9	3.1	4.2	30.4	7.1
COCCN(Cc1ccccc1)C(=O)c1c(C)nn(-c2ccccc2)c1C	0.4	-0.4	5.7	5.6	-2.8	3.8
C=C(C)CN1CCN(S(=O)(=O)c2ccc(C)c(N(C)S(=O)(=O)c3ccc(C)cc3)c2C)CC1	98.3*	-0.8	4.8	1.8	-15.4	2.8
CN(C)c1ccc(NC(=O)Cn2ncn3c(cc4ccccc43)c2=O)cc1	57.9*	-0.8	4.4	2.9	-9.3	3.7
C/C(=N\NC(=O)c1ccccc1-n1cccc1)C1CC1	-5.3	-4.8	6.6	4.0	0.7	6.0
Cc1ccc2nc(NCC(=O)O)nc(-c3ccccc3)c2c1	-3.8	nt	0.3	-0.8	4.8	2.9
CCc1cccc(CC)c1-n1c(SCC(=O)N2CCc3ccccc3C2)nnc1-c1cccnc1	98.8*	nt	4.9	-0.5	-2.8	2.2
Cn1c(=O)oc2cc(S(=O)(=O)NCCN3CCN(c4ccccc4)CC3)ccc21	-7.4	nt	9.1	-0.4	-5.1	1.9
Cc1ccccc1NS(=O)(=O)c1cc(C(=O)N2CCCC2)ccc1C	-1.4	1.1	4.6	-1.8	-8.8	1.9
O=C(N/N=C/c1cc(Br)ccc1O)C(=O)Nc1ccccc1OC(F)(F)C(F)F	99.2*	-2.3	2.8	5.5	31.3	2.2
c1ccc(COc2cccc(CNCc3cccs3)c2)cc1	98.3*	nt	5.6	-3.4	-10.9	3.5
COc1ccccc1-c1nc(-c2ccccn2)no1	4.0	nt	23.0	19.9	-98.3	3.4
O=C1OC(Oc2ccccc2)(c2ccccc2)c2ccccc21 (stereo not drawn)	98.5*	-0.8	1.9	-1.9	-7.3	4.2
CCCCn1nnc(NC(=O)c2ccc(-c3cccc(Cl)c3)o2)n1	50.9*	nt	4.2	0.7	1.6	4.8
O=C(/C=C/c1ccc(Cl)cc1)NC(=S)Nc1ccc(NC(=O)c2ccco2)cc1	0.8	-1.4	-2.5	-5.0	81.3*	5.0
CCN(CC)C(=O)C(C)OC(=O)COc1ccc(Cl)cc1Cl (stereo not drawn)	58.5*	1.2	1.6	2.0	10.6	3.9
COc1ccc(Nc2nc(N)nc(CN3CCC(Cc4ccccc4)CC3)n2)cc1	86.7*	-4.2	7.1	4.0	-2.8	3.4
CC(C)c1cc(C(=O)Nc2cc(Br)ccc2O)no1	-5.7	2.6	29.1*	27.3*	-37.9	2.2
CS(=O)(=O)N(CC(=O)NCc1ccco1)c1ccc(Cl)c(C(F)(F)F)c1	76.3*	-3.4	4.7	1.6	-0.1	4.4
Cc1nc(Nc2cccc(C(C)O)c2)c2nnn(Cc3ccccc3F)c2n1 (stereo not drawn)	2.5	0.3	7.2	2.4	3.2	2.2
CCOC(=O)N/N=C\c1ccc([N+](=O)[O-])o1	97.5*	-1.1	7.6	0.9	5.7	2.4
O=[N+]([O-])c1ccc(S(=O)(=O)NCCc2ccncc2)cc1	17.0	-1.2	7.8	3.3	5.6	3.0
Cc1nc2c(-c3ccc(Cl)cc3)cnn2c2c1CCC2	-2.7	8.2	2.3	0.9	-37.4	1.6
